Activity calls are given as the source filed them. The rule behind the calls is not given here.

This experiment has as its target AMP-activated protein kinase, AMPK (Homo sapiens) (UniProt P54646+O43741+P54619+Q9UGJ0+Q9Y478+Q13131+Q9UGI9). Kind of experiment: Activation of AMPK in human HepG2 cells assessed as reduction of gluconeogenesis at 1 mM after 24 hrs by enzymatic colorimetric assay. It counts as cell-based. In short, it runs like this:
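HepG2 cells seeded in DMEM with 10% FBS, switched next day to FBS-free medium and treated 24 h. Medium then replaced by glucose-free, phenol red-free DMEM with 20 mM sodium lactate and 2 mM sodium pyruvate. After 6 h, glucose released into the medium was measured by enzymatic colorimetric assay and normalized to total cell protein. Mean ± SEM; one-way ANOVA with Tukey test.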

Take `CN(C)C(=N)NC(=N)N`: the outcome was Active.

The values are drawn from ChEMBL document CHEMBL3632550, “Saponarin activates AMPK in a calcium-dependent manner and suppresses gluconeogenesis and increases glucose uptake via phosphorylation of CRTC2 and HDAC5” (Bioorg Med Chem Lett, 2015).
